# Several values for one entry are separate records, joined by “and”; a condition that tells them apart may be missing. Identical values can stand only once. Activity calls are given as the source filed them. No cut-off for these calls is given here.
# Tests used:
# [1] = molecular target: T1, Glucose-dependent insulinotropic receptor (Homo sapiens, UniProt Q8TDV5); experiment: Agonist activity at […] transfected in Xenopus dermal melanophore assessed as dispersion of melatonin-induced pigmentation; format: functional
# T1 sequence (Q8TDV5 whole entry): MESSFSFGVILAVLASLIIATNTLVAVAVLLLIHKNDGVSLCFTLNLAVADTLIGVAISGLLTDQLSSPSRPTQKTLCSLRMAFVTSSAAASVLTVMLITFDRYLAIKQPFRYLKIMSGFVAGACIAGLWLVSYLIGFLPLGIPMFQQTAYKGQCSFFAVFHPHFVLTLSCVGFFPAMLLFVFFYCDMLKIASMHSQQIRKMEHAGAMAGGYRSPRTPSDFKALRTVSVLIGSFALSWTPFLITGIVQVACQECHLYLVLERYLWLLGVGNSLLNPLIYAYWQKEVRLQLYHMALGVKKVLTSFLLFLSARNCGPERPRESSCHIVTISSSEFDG
# Method in brief: (§1)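 Cultured Xenopus dermal melanophores transiently transfected with GPR119 plasmid, plated in 384-well format. At 48 h post-transfection, pigment aggregated with melatonin (10nM, 1 h), then compounds applied for 1 h. Pigment dispersion read as absorbance (light transmission) to build concentration-response curves; EC50 with log SD, number of determinations given.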
# [2] = molecular target: T1, Glucose-dependent insulinotropic receptor; experiment: Agonist activity at GPR119 expressed in HEK293 cells assessed as cAMP level by flash plate assay; format: functional, cell-based
# Method in brief: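 HEK293 cells transiently transfected with GPR119; crude plasma membranes prepared 48 h post-transfection. Membrane adenylyl cyclase read by FlashPlate cAMP kit: 15 µg membrane protein, 60 min at room temperature in 20 mM HEPES pH 7.4 with 10 µM GTP, 0.1 mM ATP, 500 µM IBMX, 10 mM phosphocreatine, creatine phosphokinase. cAMP from on-plate standard curve; usually n = 1 or 2.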
# [3] = species: Canis lupus familiaris; experiment: Agonist activity at dog GPR119 transfected in Xenopus dermal melanophore assessed as dispersion of melatonin-induced pigmentation; format: functional; method in brief: as §1
# [4] = Cmax in C57BL/6J mouse at 10 mg/kg, po; format: ADME, organism-based; set-up: dose 10 mg/kg, route oral; conditions: in vivo
# Method in brief: (§2)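 Mouse oral PK: C57/bl6J mice given a single 10 mg/kg po dose; plasma exposure profile used to derive tmax, Cmax, AUC (area under exposure curve) and terminal t1/2. No iv arm run in mouse.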
# [5] = molecular target: T2, Glucose-dependent insulinotropic receptor (Mus musculus) (UniProt Q7TQP3); experiment: Agonist activity at mouse GPR119 transfected in Xenopus dermal melanophore assessed as dispersion of melatonin-induced pigmentation; format: functional; method in brief: as §1
# T2 sequence (whole entry): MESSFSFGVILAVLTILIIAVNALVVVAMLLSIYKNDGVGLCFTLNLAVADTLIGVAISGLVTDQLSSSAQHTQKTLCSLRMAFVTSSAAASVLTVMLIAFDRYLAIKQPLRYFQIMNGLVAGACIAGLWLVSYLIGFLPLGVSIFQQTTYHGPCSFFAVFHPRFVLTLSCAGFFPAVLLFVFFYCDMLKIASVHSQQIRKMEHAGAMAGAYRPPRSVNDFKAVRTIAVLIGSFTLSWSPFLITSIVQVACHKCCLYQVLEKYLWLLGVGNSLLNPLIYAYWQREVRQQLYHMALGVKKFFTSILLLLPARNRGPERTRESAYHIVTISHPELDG
# [6] = Half life in C57BL/6J mouse at 10 mg/kg, po; format: ADME, organism-based; set-up: dose 10 mg/kg, route oral; conditions: in vivo; method in brief: as §2
# [7] = tested on: Mus musculus; experiment: Increase in glucose dependent insulin release in wild type C57BL/6J mouse at 20 mg/kg, po by oral glucose tolerance test; format: functional, organism-based; set-up: dose 20 mg/kg
# [8] = Tmax in Sprague-Dawley rat at 10 mg/kg, po; format: ADME, organism-based; set-up: dose 10 mg/kg, route oral; conditions: in vivo
# Method in brief: (§3)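 Rat oral PK: single 10 mg/kg po dose; plasma tmax, Cmax, AUC, terminal t1/2 determined, with oral bioavailability (%F) also reported.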
# [9] = tested on: Mus musculus; experiment: Increase in glucose dependent insulin release in GPR119 deficient C57BL/6J mouse at 20 mg/kg, po by oral glucose tolerance test; format: functional, organism-based; set-up: dose 20 mg/kg
# [10] = Inhibition of cytochrome
# [11] = Oral bioavailability in Sprague-Dawley rat at 10 mg/kg; format: ADME, organism-based; conditions: in vivo; method in brief: as §3
# [12] = Cmax in Sprague-Dawley rat at 10 mg/kg, po; format: ADME, organism-based; set-up: dose 10 mg/kg, route oral; conditions: in vivo; method in brief: as §3
# [13] = molecular target: Voltage-gated inwardly rectifying potassium channel KCNH2 (Homo sapiens, UniProt Q12809); experiment: Inhibition of hERG upto 10 uM by patch clamp assay; format: toxicity
# Chain of Voltage-gated inwardly rectifying potassium channel KCNH2 (Q12809 whole entry): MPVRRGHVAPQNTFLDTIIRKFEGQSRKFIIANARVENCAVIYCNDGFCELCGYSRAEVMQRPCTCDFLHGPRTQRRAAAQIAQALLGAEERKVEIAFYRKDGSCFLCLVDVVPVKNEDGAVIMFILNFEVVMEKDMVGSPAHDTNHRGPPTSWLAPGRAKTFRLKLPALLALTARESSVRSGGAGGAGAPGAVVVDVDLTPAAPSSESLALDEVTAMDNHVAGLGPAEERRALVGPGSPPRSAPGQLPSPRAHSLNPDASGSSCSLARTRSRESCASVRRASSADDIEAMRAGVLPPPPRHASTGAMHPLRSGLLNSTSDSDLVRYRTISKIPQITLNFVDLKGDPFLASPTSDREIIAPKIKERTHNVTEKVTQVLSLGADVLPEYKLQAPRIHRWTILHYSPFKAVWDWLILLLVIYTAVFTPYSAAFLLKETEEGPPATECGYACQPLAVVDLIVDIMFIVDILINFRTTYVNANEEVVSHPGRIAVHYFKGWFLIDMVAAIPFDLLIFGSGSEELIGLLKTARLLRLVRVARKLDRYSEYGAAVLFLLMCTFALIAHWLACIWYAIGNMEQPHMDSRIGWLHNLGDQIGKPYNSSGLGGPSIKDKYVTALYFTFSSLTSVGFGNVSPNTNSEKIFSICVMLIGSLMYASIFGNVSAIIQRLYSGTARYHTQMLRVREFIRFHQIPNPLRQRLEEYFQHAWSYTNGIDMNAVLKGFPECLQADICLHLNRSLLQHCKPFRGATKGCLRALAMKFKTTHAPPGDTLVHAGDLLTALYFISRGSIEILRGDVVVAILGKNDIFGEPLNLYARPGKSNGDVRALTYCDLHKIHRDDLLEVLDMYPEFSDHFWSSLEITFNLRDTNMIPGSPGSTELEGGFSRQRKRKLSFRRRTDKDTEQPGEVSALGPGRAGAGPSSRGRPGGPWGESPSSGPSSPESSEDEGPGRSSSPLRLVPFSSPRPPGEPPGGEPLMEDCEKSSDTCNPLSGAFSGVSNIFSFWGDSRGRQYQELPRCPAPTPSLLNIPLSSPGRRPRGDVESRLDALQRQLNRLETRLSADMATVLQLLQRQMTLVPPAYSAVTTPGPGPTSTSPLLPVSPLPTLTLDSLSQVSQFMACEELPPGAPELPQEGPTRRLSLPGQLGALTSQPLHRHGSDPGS
# Method in brief: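 hERG channel current measured by patch clamp, compound tested up to 10 µM.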
# [14] = tested on: Rattus norvegicus; experiment: Effect on glucose excursion in Sprague-Dawley rat at 30 mg/kg, po by oral glucose tolerance test; format: functional, organism-based; set-up: dose 30 mg/kg
# [15] = molecular target: T3, Glucose-dependent insulinotropic receptor (Rattus norvegicus) (UniProt Q7TQN8); experiment: Agonist activity at rat GPR119 transfected in Xenopus dermal melanophore assessed as dispersion of melatonin-induced pigmentation; format: functional; method in brief: as §1
# T3 sequence (whole entry): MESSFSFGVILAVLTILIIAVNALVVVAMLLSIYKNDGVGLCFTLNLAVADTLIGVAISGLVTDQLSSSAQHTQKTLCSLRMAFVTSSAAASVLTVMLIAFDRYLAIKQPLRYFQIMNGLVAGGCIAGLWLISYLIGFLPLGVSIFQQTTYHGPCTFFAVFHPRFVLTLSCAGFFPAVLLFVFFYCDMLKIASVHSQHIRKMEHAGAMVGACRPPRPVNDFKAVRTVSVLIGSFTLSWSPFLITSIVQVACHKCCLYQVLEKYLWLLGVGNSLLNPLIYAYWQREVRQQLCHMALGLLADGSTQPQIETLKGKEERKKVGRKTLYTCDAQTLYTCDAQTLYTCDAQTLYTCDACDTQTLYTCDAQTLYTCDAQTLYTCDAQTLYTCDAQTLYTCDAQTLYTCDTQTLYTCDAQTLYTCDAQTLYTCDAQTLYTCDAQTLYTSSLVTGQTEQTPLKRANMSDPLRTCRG
# [16] = AUC in Sprague-Dawley rat at 10 mg/kg, po; format: ADME, organism-based; set-up: dose 10 mg/kg, route oral; conditions: plasma; method in brief: as §3
# [17] = Agonist activity at GPR119 in hamster HIT-T15 cells stimulation of assessed as cAMP production; format: functional, cell-based; conditions: Cricetinae
# [18] = Tmax in C57BL/6J mouse at 10 mg/kg, po; format: ADME, organism-based; set-up: dose 10 mg/kg, route oral; conditions: in vivo; method in brief: as §2
# [19] = AUC in C57BL/6J mouse at 10 mg/kg, po; format: ADME, organism-based; set-up: dose 10 mg/kg, route oral; conditions: plasma; method in brief: as §2
# [20] = Half life in Sprague-Dawley rat at 10 mg/kg, po; format: ADME, organism-based; set-up: dose 10 mg/kg, route oral; conditions: in vivo; method in brief: as §3
# [21] = species: Macaca fascicularis; experiment: Agonist activity at cynomolgus monkey GPR119 transfected in Xenopus dermal melanophore assessed as dispersion of melatonin-induced pigmentation; format: functional; method in brief: as §1
# [22] = species: Mus musculus; experiment: Increase in glucose dependent insulin release in diabetic KK/ay mouse by oral glucose tolerance test; format: functional, organism-based
compound,measurement,setting,value
CS(=O)(=O)c1ccc(Nc2ncnc(N3CCC(c4nc(C5CC5)no4)CC3)c2[N+](=O)[O-])cc1,EC50,[1],25 nM
Cc1noc(C2CCN(c3ncnc(Nc4ccc(S(C)(=O)=O)cc4)c3[N+](=O)[O-])CC2)n1,EC50,[1],260 nM
CCCc1noc(C2CCN(c3ncnc(Nc4ccc(S(C)(=O)=O)cc4)c3[N+](=O)[O-])CC2)n1,EC50,[1],430 nM
CS(=O)(=O)c1ccc(Nc2ncnc(N3CCC(c4nc(-c5cccnc5)[n-][o+]4)CC3)c2[N+](=O)[O-])cc1,EC50,[1],660 nM
CC[S+]([O-])c1ccc(Nc2ncnc(N3CCC(c4nc(C(C)C)no4)CC3)c2[N+](=O)[O-])cc1 (centres undefined),EC50,[1],17.1 nM
CCOC(=O)C1CCN(c2ncnc(Oc3ccc(CCC(C)=O)cc3)c2[N+](=O)[O-])CC1,EC50,[2],1700 nM
CC(C)c1noc(C2CCN(c3ncnc(Nc4ccc(S(C)(=O)=O)c(F)c4)c3[N+](=O)[O-])CC2)n1,EC50,[1],3.4 nM
CCOC(=O)C1CCN(c2ncnc(Nc3ccc(S(C)(=O)=O)cc3)c2[N+](=O)[O-])CC1,EC50,[2],1200 nM
CS(=O)(=O)c1ccc(Nc2ncnc(N3CCC(c4nc(CC5CC5)no4)CC3)c2[N+](=O)[O-])cc1,EC50,[1],160 nM
CCS(=O)(=O)c1ccc(Nc2ncnc(N3CCC(c4nc(C(C)C)no4)CC3)c2[N+](=O)[O-])cc1,EC50,[1],17 nM
CCCS(=O)(=O)c1ccc(Nc2ncnc(N3CCC(c4nc(C(C)C)no4)CC3)c2[N+](=O)[O-])cc1,EC50,[1],4.7 nM
CC(C)c1nc(C2CCN(c3ncnc(Nc4ccc(S(=O)(=O)C(C)C)cc4F)c3[N+](=O)[O-])CC2)[o+][n-]1,EC50,[1],7.9 nM
CC(C)c1noc(C2CCN(c3ncnc(Nc4ccc(S(C)(=O)=O)cc4F)c3[N+](=O)[O-])CC2)n1,Activity,[3],1.6 nM
same,Cmax,[4],4980 ng/mL
same,Activity,[5],12 nM
same,half-life,[6],3.4 h
same,Activity,[7],Active
same,Tmax,[8],1 h
same,Activity,[9],inactive
same,Activity,[10],inactive
same,bioavailability,[11],12%
same,Cmax,[12],126 ng/mL and 250 nM
same,Activity,[13],Not Active
same,Activity,[14],inactive
same,Activity,[15],14 nM
same,AUC,[16],263 ng·h/mL
same,EC50,[17],4.7 nM
same,EC50,[1],0.68 nM
same,Tmax,[18],0.5 h
same,AUC,[19],19800 ng·h/mL
same,half-life,[20],1.1 h
same,Activity,[21],0.4 nM
same,Activity,[22],Active
CCSc1ccc(Nc2ncnc(N3CCC(c4nc(C(C)C)no4)CC3)c2[N+](=O)[O-])cc1,EC50,[1],110 nM

# From ChEMBL document CHEMBL1139413, “Discovery of the first potent and orally efficacious agonist of the orphan G-protein coupled receptor 119” (J Med Chem, 2008)
